Test results published in ChEMBL document CHEMBL2203250, “Synthesis and evaluation of 3-¹²³I-iodo-5-[2-(S)-3-pyrrolinylmethoxy]-pyridine (niodene) as a potential nicotinic α4β2 receptor imaging agent” (Bioorg Med Chem Lett, 2012).
Activity calls are given as the source filed them. The calls are words filed in the database; no cut-off is given here.

What was measured:
[1] = target: T1, Neuronal acetylcholine receptor; alpha4/beta2 (Rattus norvegicus) (UniProt P09483+P12390); experiment: Ratio of nifene Ki to compound Ki for rat alpha4beta2 nAChR; type: protein-complex assay
[2] = target: T1, Neuronal acetylcholine receptor; alpha4/beta2 (Rattus norvegicus); experiment: Binding affinity to alpha4beta2 nAChR in Sprague-Dawley rat cerebellum at 0.1 Ci/umol after 60 mins by autoradiographic analysis; type: protein-complex assay; details: tested as the 123I-labelled form
Procedure, shortened: (§1)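 Frozen rat brain sections were thawed for about 15 min at ambient temperature. They were preincubated 10 min in 120 mM Tris HCl with 5 mM NaCl, 5 mM KCl, 2.5 mM CaCl2 and 1 mM MgCl2, pH 7.4, then incubated with 5 nM 123I-niodene at 37 °C for 60 min. […] Sections were washed in ice-cold buffer and exposed to phosphor screens for at least 16 h. Regional binding was read as DLU/mm²; n ≥5 sections, mean and SD.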

[3] = target: T1, Neuronal acetylcholine receptor; alpha4/beta2 (Rattus norvegicus); experiment: Binding affinity to alpha4beta2 nAChR in Sprague-Dawley rat cortex at 0.1 Ci/umol after 60 mins by autoradiographic analysis; details: tested as the 123I-labelled form; procedure, shortened: as §1
[4] = target: T1, Neuronal acetylcholine receptor; alpha4/beta2 (Rattus norvegicus); experiment: Binding affinity to alpha4beta2 nAChR in Sprague-Dawley rat thalamus at 0.1 Ci/umol after 60 mins by autoradiographic analysis; type: protein-complex assay; details: tested as the 123I-labelled form; procedure, shortened: as §1
[5] = target: T1, Neuronal acetylcholine receptor; alpha4/beta2 (Rattus norvegicus); experiment: Displacement of [18F]nifene from alpha4beta nAChR in Sprague-Dawley rat subiculum at 10 nM after 60 mins by autoradiographic analysis; type: protein-complex assay
Procedure, shortened: (§2)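 Rat brain slices were preincubated 10 min in Tris HCl buffer with salts, pH 7.4. […] Slices got two 1-min ice-cold Tris HCl washes and a cold water rinse, then overnight phosphor-screen exposure. Regional binding was read as DLU/mm² and expressed relative to cerebellum.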

[6] = target: T1, Neuronal acetylcholine receptor; alpha4/beta2 (Rattus norvegicus); experiment: Displacement of [18F]nifene from alpha4beta nAChR in Sprague-Dawley rat striatum at 10 nM after 60 mins by autoradiographic analysis; type: protein-complex assay; procedure, shortened: as §2
[7] = target: T1, Neuronal acetylcholine receptor; alpha4/beta2 (Rattus norvegicus); experiment: Displacement of [18F]nifene from alpha4beta nAChR in Sprague-Dawley rat frontal cortex at 10 nM after 60 mins by autoradiographic analysis; type: tissue-based; procedure, shortened: as §2
[8] = target: T1, Neuronal acetylcholine receptor; alpha4/beta2 (Rattus norvegicus); experiment: Displacement of [18F]nifene from alpha4beta nAChR in Sprague-Dawley rat thalamus at 1 uM after 60 mins by autoradiographic analysis; type: protein-complex assay; procedure, shortened: as §2
[9] = target: T1, Neuronal acetylcholine receptor; alpha4/beta2 (Rattus norvegicus); experiment: Displacement of [18F]nifene from alpha4beta nAChR in Sprague-Dawley rat thalamus at 10 nM after 60 mins by autoradiographic analysis; type: protein-complex assay; procedure, shortened: as §2
[10] = tested on: Nucleic Acid; experiment: Ratio of drug uptake in cortex to cerebellum in Sprague-Dawley rat brain at 0.1 Ci/umol after 60 mins by autoradiographic analysis; type: ADME, tissue-based; details: in vivo, 1 h
[11] = tested on: Nucleic Acid; experiment: Ratio of drug uptake in thalamus to cerebellum in Sprague-Dawley rat brain at 0.1 Ci/umol after 60 mins by autoradiographic analysis; type: ADME, tissue-based; details: in vivo, 1 h
[12] = tested on: Nucleic Acid; experiment: Ratio of drug uptake in thalamus to cerebellum in Sprague-Dawley rat brain at 2 uCi/umol after 60 mins by autoradiographic analysis; type: ADME, tissue-based; details: in vivo, 1 h
[13] = target: Neuronal acetylcholine receptor; alpha4/beta2 (Rattus norvegicus, UniProt P09483+P12390); experiment: Displacement of [3H]cytisine from alpha4beta2 nAChR in rat brain homogenate; type: tissue-based
Neuronal acetylcholine receptor; alpha4/beta2, sequence (P09483 whole entry): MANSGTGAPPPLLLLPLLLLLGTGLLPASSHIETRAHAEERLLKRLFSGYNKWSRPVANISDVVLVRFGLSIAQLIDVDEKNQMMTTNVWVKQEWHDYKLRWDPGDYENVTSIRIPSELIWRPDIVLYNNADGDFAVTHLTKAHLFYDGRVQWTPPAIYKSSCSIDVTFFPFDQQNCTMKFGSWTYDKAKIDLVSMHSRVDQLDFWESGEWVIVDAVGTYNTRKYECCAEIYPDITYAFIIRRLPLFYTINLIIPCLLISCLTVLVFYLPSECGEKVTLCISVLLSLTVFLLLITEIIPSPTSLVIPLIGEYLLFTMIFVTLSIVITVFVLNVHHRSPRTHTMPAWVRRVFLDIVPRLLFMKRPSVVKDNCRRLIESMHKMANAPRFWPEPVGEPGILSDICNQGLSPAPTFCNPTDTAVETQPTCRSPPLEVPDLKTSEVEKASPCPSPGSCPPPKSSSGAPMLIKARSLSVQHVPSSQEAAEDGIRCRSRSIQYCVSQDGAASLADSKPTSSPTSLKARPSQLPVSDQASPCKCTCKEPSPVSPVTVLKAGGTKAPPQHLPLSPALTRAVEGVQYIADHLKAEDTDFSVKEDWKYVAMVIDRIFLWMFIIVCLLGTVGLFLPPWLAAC
Neuronal acetylcholine receptor; alpha4/beta2, sequence (P12390 whole entry): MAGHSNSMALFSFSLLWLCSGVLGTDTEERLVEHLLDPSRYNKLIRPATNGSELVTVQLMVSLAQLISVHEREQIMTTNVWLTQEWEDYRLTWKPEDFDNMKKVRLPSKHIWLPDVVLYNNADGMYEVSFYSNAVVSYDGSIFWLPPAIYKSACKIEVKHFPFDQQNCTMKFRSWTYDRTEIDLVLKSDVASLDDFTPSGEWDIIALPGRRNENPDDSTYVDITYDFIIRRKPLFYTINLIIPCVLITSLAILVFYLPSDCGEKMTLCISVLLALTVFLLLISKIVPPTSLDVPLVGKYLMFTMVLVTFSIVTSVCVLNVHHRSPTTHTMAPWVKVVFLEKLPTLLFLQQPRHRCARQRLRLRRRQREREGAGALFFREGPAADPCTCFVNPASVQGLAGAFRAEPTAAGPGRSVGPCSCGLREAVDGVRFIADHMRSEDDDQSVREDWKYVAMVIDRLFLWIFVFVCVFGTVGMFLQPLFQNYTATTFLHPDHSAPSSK
Procedure, shortened: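 Male Sprague–Dawley rat cerebrum was homogenized, washed twice by centrifugation at 40,000g and resuspended. It was incubated with 1 nM 3H-cytisine and competitor (10^-10 to 10^-3 M) in 50 mM Tris, pH 7.0, with 120 mM NaCl, 5 mM KCl, 1 mM MgCl2 and 2.5 mM CaCl2, at 2 °C for 75 min. […] The assay was filtered, and filters were washed in cold buffer and scintillation-counted.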

`Ic1cncc(OC[C@@H]2C=CCN2)c1` was tested, and the Ratio Ki [1] was 2, the Activity [2] was “inactive” and the Activity [3] was “Active”. The Activity [4] was “Active”, the Activity [5] was “Active” and the Activity [6] was “Active”. For the same compound, the Activity [7] was “Active”, the Activity [8] was > 80% and the Activity [9] was > 65%.
With `[123I]c1cncc(OC[C@@H]2C=CCN2)c1` the Ratio [10] was 1.6 and the Ratio [11] was 4.
`CN1CCC[C@H]1c1cccnc1` was tested, and the Activity [5] was “Active”, the Activity [6] was “Active” and the Activity [7] was “Active”. For the same compound, the Activity [9] was 24%.
For `[18F]c1ncccc1OC[C@@H]1C=CCN1`, the Ratio [12] was 7.3.
In the case of `Fc1ncccc1OC[C@@H]1C=CCN1`, the Ki [13] is reported as 0.5 nM.
